Values after ≈ are worked out from the molar mass of the structure shown. *1 amine or outer side, *2 acyl side, *3 side chain or, on linkers, in order; H or OH if unused. Where a SMILES comes first, the peptide text is derived from it. Bridges are numbered along the chain shown (N, C = ends). [ ]: non-standard residue; d: D form. The star is where a group is joined. pTerphenylCO(4''-OnC5H11) = CCCCCOc1ccc(-c2ccc(-c3ccc(C(=O)*)cc3)cc2)cc1; Orn(4R-OH,5R-OH) = O=C([C@H](C[C@@H](O)[C@@H](O)N[*:3])N[*:1])[*:2]; hTyr(3S-OH,4S-OH) = N[C@H](C(=O)O)[C@H](O)[C@@H](O)c1ccc(O)cc1; Pro(3S-OH,4S-Me) = C[C@H]1CN[C@H](C(=O)O)[C@H]1O; Hyp = O=C(O)[C@@H]1C[C@@H](O)CN1
Tests used:
Saccharomyces cerevisiae [1] = test: Antifungal activity against Saccharomyces cerevisiae BY4742 by CLSI method; type: functional
Saccharomyces cerevisiae [2] = test: Antifungal activity against FKS1 deficient Saccharomyces cerevisiae BY4742 by CLSI method; type: functional
[3] = Inhibition of Candida orthopsilosis H10 glucan synthase assessed as [3H]UDPG incorporation
How it was run: (§1)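 Cells were grown with vigorous shaking at 30°C to early stationary phase in YPD. Membrane GS was partially purified by product entrapment, using 10-fold more cells for low-activity strains. The polymerization assay was started by adding GS, with drug serially diluted from 0.01 to 10,000 ng/ml. Reactions ran 60 min at 25°C and were stopped on ice. IC50 came from sigmoidal variable-slope fits, as arithmetic means ± SD of three repetitions on three days.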

[4] = Inhibition of Candida albicans M122 glucan synthase assessed as [3H]UDPG incorporation; how it was run: as §1
Candida orthopsilosis [5] = test: Antifungal activity against Candida orthopsilosis 981224 by CLSI method; type: functional; conditions: Lodderomyces orthopsilosis
[6] = Inhibition of Candida albicans ATCC 90028 glucan synthase assessed as [3H]UDPG incorporation; how it was run: as §1
[7] = Inhibition of Candida albicans ATCC 36082 glucan synthase assessed as [3H]UDPG incorporation; how it was run: as §1
Candida albicans [8] = test: Antifungal activity against Candida albicans Sc5314 by CLSI method; type: functional
[9] = Inhibition of Candida parapsilosis ATCC 22019 glucan synthase by assessed as [3H]UDPG incorporation; how it was run: as §1
Candida parapsilosis [10] = test: Antifungal activity against Candida parapsilosis H4 by CLSI method; type: functional; conditions: Lodderomyces parapsilosis
[11] = Inhibition of Candida glabrata ATCC 90030 glucan synthase assessed as [3H]UDPG incorporation; set-up: species or system Nakaseomyces glabratus; how it was run: as §1
[12] = Inhibition of Saccharomyces cerevisiae BY4742 glucan synthase assessed as [3H]UDPG incorporation; how it was run: as §1
[13] = Inhibition of Saccharomyces cerevisiae BY4742-FKS1P649A mutant glucan synthase assessed as [3H]UDPG incorporation; how it was run: as §1
Candida parapsilosis [14] = test: Antifungal activity against Candida parapsilosis ATCC 22019 by CLSI method; type: functional; conditions: Lodderomyces parapsilosis
[15] = Inhibition of Candida glabrata T51916 glucan synthase assessed as [3H]UDPG incorporation; set-up: species or system Nakaseomyces glabratus; how it was run: as §1
Candida parapsilosis [16] = test: Antifungal activity against Candida parapsilosis H5 by CLSI method; type: functional; conditions: Lodderomyces parapsilosis
Candida albicans [17] = test: Antifungal activity against Candida albicans ATCC 90028 by CLSI method; type: functional
Nakaseomyces glabratus [18] = test: Antifungal activity against Candida glabrata ATCC 90030 by CLSI method; type: functional
Candida metapsilosis [19] = test: Antifungal activity against Candida metapsilosis am-2006-0113 by CLSI method; type: functional; conditions: Lodderomyces metapsilosis
[20] = Inhibition of Candida albicans Sc5314 glucan synthase assessed as [3H]UDPG incorporation; how it was run: as §1
[21] = Inhibition of Candida parapsilosis H4 glucan synthase assessed as [3H]UDPG incorporation; how it was run: as §1
Saccharomyces cerevisiae [22] = test: Antifungal activity against Saccharomyces cerevisiae BY4742-FKS1P649A mutant by CLSI method; type: functional
How it was run: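 Broth microdilution following CLSI M27-A2, run in YPD broth (1% yeast extract, 2% Bacto peptone, 2% dextrose). MICs are geometric means of at least three repetitions on three separate days.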

Candida orthopsilosis [23] = test: Antifungal activity against Candida orthopsilosis H10 by CLSI method; type: functional; conditions: Lodderomyces orthopsilosis
[24] = Inhibition of Candida metapsilosis am-2006-0113 glucan synthase assessed as [3H]UDPG incorporation; how it was run: as §1
Candida albicans [25] = test: Antifungal activity against Candida albicans ATCC 36082 by CLSI method; type: functional
[26] = Inhibition of Candida metapsilosis 960161 glucan synthase assessed as [3H]UDPG incorporation; how it was run: as §1
Candida albicans [27] = test: Antifungal activity against Candida albicans M122 by CLSI method; type: functional
[28] = Inhibition of Candida parapsilosis H5 glucan synthase assessed as [3H]UDPG incorporation; how it was run: as §1
[29] = Inhibition of Candida orthopsilosis 981224 glucan synthase assessed as [3H]UDPG incorporation; how it was run: as §1
Candida metapsilosis [30] = test: Antifungal activity against Candida metapsilosis 960161 by CLSI method; type: functional; conditions: Lodderomyces metapsilosis
Nakaseomyces glabratus [31] = test: Antifungal activity against Candida glabrata T51916 by CLSI method; type: functional

CCCCCOc1ccc(-c2ccc(-c3ccc(C(=O)N[C@H]4C[C@@H](O)[C@@H](O)NC(=O)[C@@H]5[C@@H](O)[C@@H](C)CN5C(=O)[C@H]([C@@H](C)O)NC(=O)[C@H]([C@H](O)[C@@H](O)c5ccc(O)cc5)NC(=O)[C@@H]5C[C@@H](O)CN5C(=O)[C@H]([C@@H](C)O)NC4=O)cc3)cc2)cc1 [ANIDULAFUNGIN] ({pTerphenylCO(4''-OnC5H11)}-[Orn(4R-OH,5R-OH)]T[Hyp][hTyr(3S-OH,4S-OH)]T[Pro(3S-OH,4S-Me)]; lactam 1-C)
MIC (Saccharomyces cerevisiae [1]): 0.03 µg/mL (≈ 0.0263 µM) | MIC (Saccharomyces cerevisiae [2]): 0.015 µg/mL (≈ 0.0132 µM) | IC50 [3]: 0.16317 µg/mL (≈ 0.143 µM) | Ki [3]: 0.111 µg/mL (≈ 0.0973 µM) | IC50 [4]: 0.53013 µg/mL (≈ 0.465 µM) | Ki [4]: 0.646 µg/mL (≈ 0.567 µM) | MIC (Candida orthopsilosis [5]): 1.26 µg/mL (≈ 1.11 µM) | IC50 [6]: 0.00163 µg/mL (≈ 0.00143 µM) | Ki [6]: 0.00143 µg/mL (≈ 0.00125 µM) | IC50 [7]: 0.00183 µg/mL (≈ 0.0016 µM) | Ki [7]: 0.00063 µg/mL (≈ 0.000553 µM) | MIC (Candida albicans [8]): 0.08 µg/mL (≈ 0.0702 µM) | IC50 [9]: 0.44203 µg/mL (≈ 0.388 µM) | Ki [9]: 0.6395 µg/mL (≈ 0.561 µM) | MIC (Candida parapsilosis [10]): 2.24 µg/mL (≈ 1.96 µM) | IC50 [11]: 0.00377 µg/mL (≈ 0.00331 µM) | IC50 [12]: 0.10737 µg/mL (≈ 0.0942 µM) | Ki [12]: 0.06895 µg/mL (≈ 0.0605 µM) | IC50 [13]: 1.663 µg/mL (≈ 1.46 µM) | Ki [13]: 2.374 µg/mL (≈ 2.08 µM) | MIC (Candida parapsilosis [14]): 1.1 µg/mL (≈ 0.965 µM) | IC50 [15]: 0.20686 µg/mL (≈ 0.181 µM) | Ki [15]: 0.712 µg/mL (≈ 0.624 µM) | MIC (Candida parapsilosis [16]): 1.59 µg/mL (≈ 1.39 µM) | MIC (Candida albicans [17]): 0.02 µg/mL (≈ 0.0175 µM) | MIC (Nakaseomyces glabratus [18]): 0.05 µg/mL (≈ 0.0438 µM) | MIC (Candida metapsilosis [19]): 0.63 µg/mL (≈ 0.553 µM) | IC50 [20]: 0.00089 µg/mL (≈ 0.000781 µM) | Ki [20]: 0.00133 µg/mL (≈ 0.00117 µM) | IC50 [21]: 0.11012 µg/mL (≈ 0.0966 µM) | Ki [21]: 0.3685 µg/mL (≈ 0.323 µM) | MIC (Saccharomyces cerevisiae [22]): 0.5 µg/mL (≈ 0.438 µM) | MIC (Candida orthopsilosis [23]): 0.79 µg/mL (≈ 0.693 µM) | IC50 [24]: 0.1264 µg/mL (≈ 0.111 µM) | Ki [24]: 0.0414 µg/mL (≈ 0.0363 µM) | MIC (Candida albicans [25]): 0.02 µg/mL (≈ 0.0175 µM) | IC50 [26]: 0.1333 µg/mL (≈ 0.117 µM) | Ki [26]: 0.129 µg/mL (≈ 0.113 µM) | MIC (Candida albicans [27]): 0.15 µg/mL (≈ 0.132 µM) | IC50 [28]: 0.23707 µg/mL (≈ 0.208 µM) | Ki [28]: 0.43167 µg/mL (≈ 0.379 µM) | IC50 [29]: 0.1419 µg/mL (≈ 0.124 µM) | Ki [29]: 0.0465 µg/mL (≈ 0.0408 µM) | MIC (Candida metapsilosis [30]): 0.79 µg/mL (≈ 0.693 µM) | MIC (Nakaseomyces glabratus [31]): 1.59 µg/mL (≈ 1.39 µM)

Source: ChEMBL document CHEMBL1275435, “A naturally occurring proline-to-alanine amino acid change in Fks1p in Candida parapsilosis, Candida orthopsilosis, and Candida metapsilosis accounts for reduced echinocandin susceptibility” (Antimicrob Agents Chemother, 2008)
